Legend:
Progesterone receptor [1] = biological target: T1, Progesterone receptor (Homo sapiens, UniProt P06401); assay: Effective concentration for half-maximal activation of human progesterone receptor expressed in CV-1 cells; format: cell-based
T1 sequence (P06401 whole entry): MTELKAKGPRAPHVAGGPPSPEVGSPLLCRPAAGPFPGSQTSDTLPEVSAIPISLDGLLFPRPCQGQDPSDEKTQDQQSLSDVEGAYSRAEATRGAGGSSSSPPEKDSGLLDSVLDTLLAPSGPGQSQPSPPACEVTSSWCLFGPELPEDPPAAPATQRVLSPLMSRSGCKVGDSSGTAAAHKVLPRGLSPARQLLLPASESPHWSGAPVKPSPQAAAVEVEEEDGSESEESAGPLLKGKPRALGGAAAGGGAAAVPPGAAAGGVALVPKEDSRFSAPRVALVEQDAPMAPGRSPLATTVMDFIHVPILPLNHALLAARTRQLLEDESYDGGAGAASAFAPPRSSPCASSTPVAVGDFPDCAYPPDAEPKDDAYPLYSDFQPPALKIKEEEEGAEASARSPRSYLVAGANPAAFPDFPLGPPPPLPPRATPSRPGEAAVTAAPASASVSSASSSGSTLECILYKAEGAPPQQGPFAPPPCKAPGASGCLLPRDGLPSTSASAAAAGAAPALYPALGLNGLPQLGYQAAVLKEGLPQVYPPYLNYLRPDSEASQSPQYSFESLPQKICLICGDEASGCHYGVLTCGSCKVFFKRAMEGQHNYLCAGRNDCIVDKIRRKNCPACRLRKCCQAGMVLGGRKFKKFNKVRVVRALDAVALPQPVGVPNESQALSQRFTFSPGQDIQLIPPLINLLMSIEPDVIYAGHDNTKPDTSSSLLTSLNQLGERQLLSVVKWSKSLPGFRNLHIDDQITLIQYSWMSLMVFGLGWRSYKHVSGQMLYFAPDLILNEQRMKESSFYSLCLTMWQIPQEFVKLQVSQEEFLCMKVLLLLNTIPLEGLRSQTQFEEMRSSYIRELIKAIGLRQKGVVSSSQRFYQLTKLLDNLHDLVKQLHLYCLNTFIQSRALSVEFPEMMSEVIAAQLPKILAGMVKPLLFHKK

Progesterone receptor [2] = biological target: T1, Progesterone receptor; assay: Binding affinity for baculovirus-expressed human progesterone receptor isoform A
[3] = biological target: T2, Progesterone receptor (Rattus norvegicus) (UniProt Q63449); assay: Fold induction as increase in BrdU labeling index over estrone treatment alone in lobular-aveolar rat mammary buds by progestin treatment at 3 mg/kg; format: functional, organism-based; set-up: dose 3 mg/kg
T2 sequence (whole entry): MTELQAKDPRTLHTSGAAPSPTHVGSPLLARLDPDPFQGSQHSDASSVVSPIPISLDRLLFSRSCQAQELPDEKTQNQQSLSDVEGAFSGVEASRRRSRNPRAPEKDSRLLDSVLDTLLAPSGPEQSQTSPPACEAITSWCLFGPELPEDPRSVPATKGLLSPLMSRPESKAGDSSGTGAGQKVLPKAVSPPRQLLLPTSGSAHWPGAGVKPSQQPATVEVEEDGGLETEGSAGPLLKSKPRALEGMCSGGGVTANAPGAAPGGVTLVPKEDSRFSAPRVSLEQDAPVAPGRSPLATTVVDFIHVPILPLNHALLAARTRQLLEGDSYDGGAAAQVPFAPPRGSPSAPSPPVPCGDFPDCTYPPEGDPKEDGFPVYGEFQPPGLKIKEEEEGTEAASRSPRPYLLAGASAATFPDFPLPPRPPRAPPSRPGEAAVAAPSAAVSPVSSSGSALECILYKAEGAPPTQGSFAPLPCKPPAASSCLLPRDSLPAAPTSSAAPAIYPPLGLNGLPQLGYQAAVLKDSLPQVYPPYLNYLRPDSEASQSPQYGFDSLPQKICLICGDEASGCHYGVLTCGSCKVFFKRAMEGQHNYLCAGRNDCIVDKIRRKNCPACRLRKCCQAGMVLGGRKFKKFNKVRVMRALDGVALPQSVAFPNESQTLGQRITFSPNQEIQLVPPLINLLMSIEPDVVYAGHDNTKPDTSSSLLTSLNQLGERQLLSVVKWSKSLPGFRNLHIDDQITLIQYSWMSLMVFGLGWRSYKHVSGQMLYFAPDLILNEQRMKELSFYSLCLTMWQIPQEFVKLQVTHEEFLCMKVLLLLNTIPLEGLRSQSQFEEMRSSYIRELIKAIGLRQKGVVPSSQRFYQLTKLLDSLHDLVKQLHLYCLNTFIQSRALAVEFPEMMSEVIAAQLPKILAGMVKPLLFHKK
Summary of the method: (§1)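 Ovariectomized Sprague-Dawley rats, 4-5 weeks old, groups of 4-5, given estrone 10 µg sc plus oral compound in corn oil (0.5 mL) for 3 days. On day 4, BrdU 200 mg/kg ip; mammary glands taken 3 h later. Frozen sections stained with anti-BrdU/FITC. Labeling index = labeled/lobular area, averaged over 12 fields per gland, as fold over estrone alone.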

[4] = biological target: T2, Progesterone receptor (Rattus norvegicus); assay: Fold induction as increase in BrdU labeling index over estrone treatment alone in lobular-aveolar rat mammary buds by progestin treatment; format: functional; summary of the method: as §1
[5] = biological target: T3, Progesterone receptor (Homo sapiens) (UniProt P06401); assay: Efficacy for progesterone receptor relative to progesterone
T3 sequence (whole entry): T1 sequence (P06401 whole entry)

Glucocorticoid receptor = biological target: T4, Glucocorticoid receptor (Homo sapiens, UniProt P04150); assay: Binding affinity for baculovirus-expressed human glucocorticoid receptor
T4 sequence (P04150 whole entry): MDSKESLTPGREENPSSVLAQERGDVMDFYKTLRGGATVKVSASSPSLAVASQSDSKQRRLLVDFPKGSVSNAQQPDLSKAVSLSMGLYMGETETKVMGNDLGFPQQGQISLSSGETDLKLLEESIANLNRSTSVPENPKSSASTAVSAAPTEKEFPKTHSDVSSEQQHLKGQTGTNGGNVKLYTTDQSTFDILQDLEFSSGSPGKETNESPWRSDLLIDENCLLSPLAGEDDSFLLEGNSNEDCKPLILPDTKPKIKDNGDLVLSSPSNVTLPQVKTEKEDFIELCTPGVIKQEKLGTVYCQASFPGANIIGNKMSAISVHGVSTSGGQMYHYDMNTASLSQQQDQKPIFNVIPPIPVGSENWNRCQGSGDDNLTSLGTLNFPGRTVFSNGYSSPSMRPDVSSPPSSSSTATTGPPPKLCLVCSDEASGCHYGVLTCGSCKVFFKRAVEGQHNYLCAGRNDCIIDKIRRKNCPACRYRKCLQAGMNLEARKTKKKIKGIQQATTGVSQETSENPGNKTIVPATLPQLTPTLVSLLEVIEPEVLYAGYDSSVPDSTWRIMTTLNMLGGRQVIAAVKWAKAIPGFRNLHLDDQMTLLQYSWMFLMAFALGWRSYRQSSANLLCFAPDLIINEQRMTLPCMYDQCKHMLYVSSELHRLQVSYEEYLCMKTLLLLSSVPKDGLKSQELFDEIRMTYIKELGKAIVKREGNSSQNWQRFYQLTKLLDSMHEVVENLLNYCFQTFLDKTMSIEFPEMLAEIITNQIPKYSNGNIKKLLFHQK

[6] = biological target: T5, Progesterone receptor (Mus musculus) (UniProt Q00175); assay: Effect on pregnancy in mice as corpora lutea at 1 mg/mouse dose with simultaneous 0.5 mg RU-486 dose; format: functional, organism-based
T5 sequence (whole entry): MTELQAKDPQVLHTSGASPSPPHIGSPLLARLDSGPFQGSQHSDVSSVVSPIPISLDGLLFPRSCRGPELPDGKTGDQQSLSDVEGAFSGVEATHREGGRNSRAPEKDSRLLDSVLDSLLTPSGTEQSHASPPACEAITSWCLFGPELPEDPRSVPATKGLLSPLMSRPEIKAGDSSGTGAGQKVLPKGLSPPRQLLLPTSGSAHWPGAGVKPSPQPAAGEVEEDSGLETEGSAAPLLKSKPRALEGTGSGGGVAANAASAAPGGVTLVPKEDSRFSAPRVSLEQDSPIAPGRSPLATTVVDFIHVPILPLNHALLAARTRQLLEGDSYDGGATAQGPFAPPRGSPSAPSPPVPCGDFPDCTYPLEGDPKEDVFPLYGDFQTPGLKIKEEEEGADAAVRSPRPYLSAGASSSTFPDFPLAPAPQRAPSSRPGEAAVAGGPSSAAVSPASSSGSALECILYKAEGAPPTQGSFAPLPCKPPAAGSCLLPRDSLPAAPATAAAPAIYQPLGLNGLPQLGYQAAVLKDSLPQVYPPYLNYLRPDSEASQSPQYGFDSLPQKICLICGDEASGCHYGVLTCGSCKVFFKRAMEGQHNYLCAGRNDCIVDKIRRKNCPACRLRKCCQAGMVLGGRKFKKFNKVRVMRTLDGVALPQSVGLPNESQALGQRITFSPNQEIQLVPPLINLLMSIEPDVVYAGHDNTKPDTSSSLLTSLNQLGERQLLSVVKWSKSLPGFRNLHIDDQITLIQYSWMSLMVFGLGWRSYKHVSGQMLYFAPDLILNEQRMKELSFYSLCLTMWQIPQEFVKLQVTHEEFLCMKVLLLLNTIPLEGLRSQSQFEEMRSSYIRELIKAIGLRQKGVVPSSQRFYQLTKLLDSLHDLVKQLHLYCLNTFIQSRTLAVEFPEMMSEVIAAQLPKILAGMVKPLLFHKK
Summary of the method: (§2)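 Mature virgin ICR mice, 10-12 weeks old, mated overnight; vaginal plug marks day 1. Oral RU486 0.5 mg (~15 mg/kg), alone or with test compound (mg/mouse), on days 2-4. Compounds in ethanol diluted with corn oil, 0.1 mL. Oil controls. Necropsy on day 8 to count corpora lutea and implantation sites and to score pregnancy. Student t-test.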

[7] = biological target: T5, Progesterone receptor (Mus musculus); assay: Effect on pregnancy in mice as implantation at 1 mg/mouse dose with simultaneous 0.5 mg RU-486 dose; format: functional; summary of the method: as §2
[8] = biological target: T5, Progesterone receptor (Mus musculus); assay: Effect on pregnancy in mice as number pregnant/mated at 1 mg/mouse dose with simultaneous 0.5 mg RU-486 dose; out of 10; format: functional; summary of the method: as §2
[9] = biological target: T5, Progesterone receptor (Mus musculus); assay: Effect on pregnancy in mice as corpora lutea at 3 mg/mouse dose with simultaneous 0.5 mg RU-486 dose; format: functional, organism-based; summary of the method: as §2
[10] = biological target: T5, Progesterone receptor (Mus musculus); assay: Effect on pregnancy in mice as percent pregnant at 3 mg/mouse dose with simultaneous 0.5 mg RU-486 dose; format: functional; summary of the method: as §2
[11] = biological target: T5, Progesterone receptor (Mus musculus); assay: Effect on pregnancy in mice as percent pregnant at 1 mg/mouse dose with simultaneous 0.5 mg RU-486 dose; format: functional; summary of the method: as §2
[12] = biological target: T5, Progesterone receptor (Mus musculus); assay: Effect on pregnancy in mice as implantation at 3 mg/mouse dose with simultaneous 0.5 mg RU-486 dose; format: functional; summary of the method: as §2
[13] = biological target: T5, Progesterone receptor (Mus musculus); assay: Effect on pregnancy in mice as number pregnant/mated at 3 mg/mouse dose with simultaneous 0.5 mg RU-486 dose; out of 10; format: functional; summary of the method: as §2

## CC1=CC(C)(C)Nc2ccc3c(c21)C(c1cccc(Cl)c1)Oc1ccc(F)cc1-3 (single isomer, unassigned; (+)) [listing 1 of 2 here]
Progesterone receptor [1]
  EC50: 0.135 µM
Progesterone receptor [2]
  Ki: 0.03 µM

## C[C@]12CC[C@@H]3c4ccc(O)cc4CC[C@H]3[C@@H]1CCC2=O
[3]
  Fold induction: 24
[4]
  Fold induction: 1

## CC1=CC(C)(C)Nc2ccc3c(c21)C(c1ccc(Cl)c(C)c1)Oc1ccc(F)cc1-3 (stereo in doubt) [listing 1 of 2 here]
[5]
  Efficacy: 43

## CC1=CC(C)(C)Nc2ccc3c(c21)C(c1ccc(Cl)c(C)c1)Oc1ccc(F)cc1-3 (single isomer, unassigned; (-)) [listing 1 of 2 here]
[3]
  Fold induction: 2.5
[5]
  Efficacy: 99

## CC1=CC(C)(C)Nc2ccc3c(c21)C(c1ccc(Cl)c(C)c1)Oc1ccc(F)cc1-3 (single isomer, unassigned; (-)) [listing 2 of 2 here]
Progesterone receptor [1]
  EC50: 0.0024 µM
Progesterone receptor [2]
  Ki: 0.0004 µM

## CC1=CC(C)(C)Nc2ccc3c(c21)C(c1cccc(Cl)c1)Oc1ccc(F)cc1-3 (single isomer, unassigned; (-)) [listing 1 of 2 here]
[3]
  Fold induction: 3.6
[5]
  Efficacy: 125

## CC1=CC(C)(C)Nc2ccc3c(c21)C(c1ccc(Cl)c(C)c1)Oc1ccc(F)cc1-3 (racemic) [listing 1 of 2 here]
Glucocorticoid receptor
  Ki: 0.21 µM

## CC1=CC(C)(C)Nc2ccc3c(c21)C(c1ccc(Cl)c(C)c1)Oc1ccc(F)cc1-3 (stereo in doubt) [listing 2 of 2 here]
Progesterone receptor [1]
  EC50: 0.147 µM
Progesterone receptor [2]
  Ki: 0.06 µM

## CC1=CC(C)(C)Nc2ccc3c(c21)C(c1cccc(Cl)c1)Oc1ccc(F)cc1-3 (racemic) [listing 1 of 2 here]
Glucocorticoid receptor
  Ki: 0.133 µM

## CC#C[C@]1(O)CC[C@H]2[C@@H]3CCC4=CC(=O)CCC4=C3[C@@H](c3ccc(N(C)C)cc3)C[C@@]21C.CC1=CC(C)(C)Nc2ccc3c(c21)C(c1ccc(Cl)c(C)c1)Oc1ccc(F)cc1-3
[6]
  Corpora lutea: 13
[7]
  Implants: 2.2
[8]
  No. pregnant/mated: 3
[9]
  Corpora lutea: 13.8
[10]
  Pregnant: 50%
[11]
  Pregnant: 30%
[12]
  Implants: 6.6
[13]
  No. pregnant/mated: 5

## CC1=CC(C)(C)Nc2ccc3c(c21)C(c1cccc(Cl)c1)Oc1ccc(F)cc1-3 (single isomer, unassigned; (+)) [listing 2 of 2 here]
[5]
  Efficacy: 83

## CC1=CC(C)(C)Nc2ccc3c(c21)C(c1cccc(Cl)c1)Oc1ccc(Cl)cc1-3 (racemic)
[5]
  Efficacy: 95
Glucocorticoid receptor
  Ki: 0.0063 µM

## CC1=CC(C)(C)Nc2ccc3c(c21)C(c1cccc(Cl)c1)Oc1ccc(F)cc1-3 (racemic) [listing 2 of 2 here]
[5]
  Efficacy: 117

## CC1=CC(C)(C)Nc2ccc3c(c21)C(c1ccc(Cl)c(C)c1)Oc1ccc(Cl)cc1-3 (racemic)
[5]
  Efficacy: 73
Glucocorticoid receptor
  Ki: 0.014 µM

## CC1=CC(C)(C)Nc2ccc3c(c21)C(c1cccc(Cl)c1)Oc1ccc(F)cc1-3 (single isomer, unassigned; (-)) [listing 2 of 2 here]
Progesterone receptor [1]
  EC50: 0.0013 µM
Progesterone receptor [2]
  Ki: 0.0001 µM

## CC1=CC(C)(C)Nc2ccc3c(c21)C(c1ccc(Cl)c(C)c1)Oc1ccc(F)cc1-3 (racemic) [listing 2 of 2 here]
[5]
  Efficacy: 97
